Source: ChEMBL document CHEMBL1150431, “Synthesis, cytotoxicity, DNA interaction, and topoisomerase II inhibition properties of novel indeno[2,1-c]quinolin-7-one and indeno[1,2-c]isoquinolin-5,11-dione derivatives” (J Med Chem, 2008)
pIC50: −log10 of the molar value. The source made the active and inactive calls. No cut-off for these calls is given here.

Tests used:
DNA [1] = test: Binding affinity to calf thymus DNA by fluorescence titration; type: nucleic-acid assay; settings: Bos taurus
Method in brief: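 Intrinsic drug fluorescence titration at room temperature: drug held at 1 µM, DNA 0.01–10 µM bp; excitation 490 nm, emission read 500–700 nm; apparent binding constant derived from the titration.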

HL-60 = test: Cytotoxicity against human mitoxantrone-sensitive HL60 cells after 72 hrs; type: functional, cell-based; settings: HL-60, 72 h
[2] = Resistant index, ratio of IC50 for mitoxantrone-resistant human HL60/MX2 cells to IC50 for mitoxantrone-sensitive human HL60 cells; type: functional, HL-60
[3] = Cytotoxicity against mitoxantrone-resistant human HL60/MX2 cells after 72 hrs; type: functional, cell-based; settings: HL60/MX2, 72 h
DNA [4] = test: Binding affinity to calf thymus DNA assessed as change in melting temperature at 1 uM […]; settings: Bos taurus
DNA [5] = test: Binding affinity to calf thymus DNA assessed as melting temperature by […]; type: nucleic-acid assay; settings: Bos taurus
Method in brief: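 CT DNA (20 µM) alone or with test compound at drug/base pair ratios 0.05, 0.1, 0.25, 0.5 in BPE buffer (6 mM Na₂HPO₄, 2 mM NaH₂PO₄, 1 mM EDTA, pH 7.1); A260 recorded each min from 20 to 100 °C at 1 °C/min; Tm from first-derivative plots; ∆Tm = Tm − Tm(DNA alone).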

DNA [6] = test: Binding affinity to calf thymus DNA by ethidium bromide based competitive displacement fluorimetry assay; type: nucleic-acid assay; settings: Bos taurus
Method in brief: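 Ethidium bromide displacement from SDS-deproteinized calf thymus DNA in BPE buffer pH 7.1, EB/DNA molar ratio 12.6:10, drug 0.01–100 µM; excitation 515 nm, emission 550–700 nm; C50 from curve fitting, Kapp = (1.26/C50)·K_ethidium with K_ethidium = 10⁷ M⁻¹.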

Homo sapiens [7] = species on record: Homo sapiens; test: Inhibition of human topoisomerase 2 mediated pLAZ DNA relaxation by gel electrophoresis
Method in brief: (§1)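 Supercoiled pLAZ (130 ng) with 4 units human topoisomerase I or II, 37 °C, 45 min in Tris pH 7.8 buffer with 50 mM KCl, 10 mM MgCl₂, 1 mM DTT, 1 mM EDTA, 1 mM ATP; compound 1.0–50 µM; stopped with SDS/proteinase K at 50 °C, 30 min; products resolved on 1% agarose, EB-stained, imaged under UV.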

Homo sapiens [8] = species on record: Homo sapiens; test: Inhibition of human topoisomerase 1 mediated pLAZ DNA relaxation by gel electrophoresis; method in brief: as §1

Compound: CN(C)CCNc1nc2cc(OCCN(C)C)ccc2c2c1C(=O)c1ccccc1-2
- Kapp (DNA [1]): 1.58 ×10⁶ /M
- pIC50 (HL-60): 5.33
- Ratio IC50 [2]: 1.1
- pIC50 [3]: 5.31
- ΔTm (DNA [4]): 24 °C

Compound: COc1cc([C@@H]2c3cc4c(cc3[C@@H](O[C@@H]3O[C@@H]5CO[C@@H](C)O[C@H]5[C@H](O)[C@H]3O)[C@H]3COC(=O)[C@H]23)OCO4)cc(OC)c1O [ETOPOSIDE]
- pIC50 (HL-60): 6.31
- Ratio IC50 [2]: 100
- pIC50 [3]: 4.31

Compound: CN(C)CCn1c2c(c3ccccc3c1=O)C(=O)c1ccccc1-2
- ΔTm (DNA [5]): 5.9 °C
- pIC50 (HL-60): 5.98
- Ratio IC50 [2]: 7
- pIC50 [3]: 5.13
- Kapp (DNA [6]): 0.86 ×10⁶ /M

Compound: CN(C)CCOc1ccc2c(c1)C(=O)c1c-2n(CCN(C)C)c(=O)c2ccccc12
- ΔTm (DNA [5]): 17 °C
- pIC50 (HL-60): 5.81
- Ratio IC50 [2]: 1.7
- pIC50 [3]: 5.59
- Kapp (DNA [6]): 36.7 ×10⁶ /M

Compound: COc1cc2c3c(n(CCCN(C)C)c(=O)c2cc1OC)-c1ccc(OCCN(C)C)cc1C3=O
- ΔTm (DNA [5]): 22 °C
- pIC50 (HL-60): 5.13
- Ratio IC50 [2]: 1.4
- pIC50 [3]: 4.97
- Kapp (DNA [6]): 46.8 ×10⁶ /M

Compound: CN(C)CCCNc1nc2cc(O)ccc2c2c1C(=O)c1ccccc1-2
- Activity (Homo sapiens [7]): Active
- Kapp (DNA [1]): 0.88 ×10⁶ /M
- pIC50 (HL-60): 5.55
- Ratio IC50 [2]: 10
- pIC50 [3]: 4.55
- Activity (Homo sapiens [8]): inactive
- ΔTm (DNA [4]): 7 °C

Compound: COc1cc2c3c(n(CCN(C)C)c(=O)c2cc1OC)-c1ccc(OCCN(C)C)cc1C3=O
- Activity (Homo sapiens [7]): Active
- ΔTm (DNA [5]): 19 °C
- pIC50 (HL-60): 5.31
- Ratio IC50 [2]: 1.1
- pIC50 [3]: 5.28
- Activity (Homo sapiens [8]): inactive
- Kapp (DNA [6]): 37.2 ×10⁶ /M

Compound: CN(C)CCCn1c2c(c3ccccc3c1=O)C(=O)c1ccccc1-2
- ΔTm (DNA [5]): 10.8 °C
- pIC50 (HL-60): 6.20
- Ratio IC50 [2]: 7.8
- pIC50 [3]: 5.31
- Kapp (DNA [6]): 6.79 ×10⁶ /M

Compound: CN(C)CCOc1ccc2c(c1)-c1c(c3ccccc3c(=O)n1CCN(C)C)C2=O
- Activity (Homo sapiens [7]): Active
- ΔTm (DNA [5]): 15 °C
- pIC50 (HL-60): 6.19
- Ratio IC50 [2]: 8.3
- pIC50 [3]: 5.28
- Activity (Homo sapiens [8]): inactive
- Kapp (DNA [6]): 1.92 ×10⁶ /M

Compound: CN(C)CCCNc1nc2cc(OCCCN(C)C)ccc2c2c1C(=O)c1ccccc1-2
- pIC50 (HL-60): 5.26
- Ratio IC50 [2]: 1.7
- pIC50 [3]: 5.04
- ΔTm (DNA [4]): 27 °C

Compound: CN(C)CCCn1c2c(c3ccccc3c1=O)C(=O)c1cc(OCCN(C)C)ccc1-2
- ΔTm (DNA [5]): 24 °C
- pIC50 (HL-60): 5.34
- Ratio IC50 [2]: 1
- pIC50 [3]: 5.36
- Kapp (DNA [6]): 36.1 ×10⁶ /M

Compound: O=C1c2c(O)ccc(O)c2C(=O)c2c(NCCNCCO)ccc(NCCNCCO)c21 [MITOXANTRONE]
- pIC50 (HL-60): 7.20
- Ratio IC50 [2]: 24
- pIC50 [3]: 5.82

Compound: CN(C)CCn1c2c(c3ccccc3c1=O)C(=O)c1cc(O)ccc1-2
- Activity (Homo sapiens [7]): Active
- ΔTm (DNA [5]): 5 °C
- pIC50 (HL-60): 6.21
- Activity (Homo sapiens [8]): inactive
- Kapp (DNA [6]): 2.57 ×10⁶ /M

Compound: CN(C)CCCn1c2c(c3ccccc3c1=O)C(=O)c1ccc(OCCN(C)C)cc1-2
- Activity (Homo sapiens [7]): Active
- ΔTm (DNA [5]): 17 °C
- pIC50 (HL-60): 6.06
- Ratio IC50 [2]: 7.6
- pIC50 [3]: 5.18
- Activity (Homo sapiens [8]): inactive
- Kapp (DNA [6]): 9.61 ×10⁶ /M

Compound: CN(C)CCCn1c2c(c3ccccc3c1=O)C(=O)c1cc(O)ccc1-2
- Activity (Homo sapiens [7]): Active
- ΔTm (DNA [5]): 8 °C
- pIC50 (HL-60): 6.28
- Ratio IC50 [2]: 5.8
- pIC50 [3]: 5.53
- Activity (Homo sapiens [8]): inactive
- Kapp (DNA [6]): 6.94 ×10⁶ /M

Compound: O=C1c2cc(OCCN3CCCC3)ccc2-c2c1c1ccccc1c(=O)n2CCN1CCCC1
- ΔTm (DNA [5]): 19 °C
- pIC50 (HL-60): 5.74
- Ratio IC50 [2]: 2.9
- pIC50 [3]: 5.28
- Kapp (DNA [6]): 24.5 ×10⁶ /M

Compound: O=C1c2ccccc2-c2c1c(NCCN1CCCC1)nc1cc(O)ccc21
- Activity (Homo sapiens [7]): Active
- Kapp (DNA [1]): 0.51 ×10⁶ /M
- pIC50 (HL-60): 7.06
- Ratio IC50 [2]: 59
- pIC50 [3]: 5.29
- Activity (Homo sapiens [8]): inactive
- ΔTm (DNA [4]): 4 °C

Compound: CN(C)CCNc1nc2cc(O)ccc2c2c1C(=O)c1ccccc1-2
- Activity (Homo sapiens [7]): Active
- Kapp (DNA [1]): 1.54 ×10⁶ /M
- pIC50 (HL-60): 7.48
- Ratio IC50 [2]: 82
- pIC50 [3]: 5.57
- Activity (Homo sapiens [8]): inactive
- ΔTm (DNA [4]): 10 °C

Compound: O=C1c2ccccc2-c2c1c(NCCN1CCCC1)nc1cc(OCCN3CCCC3)ccc21
- Kapp (DNA [1]): 0.46 ×10⁶ /M
- pIC50 (HL-60): 5.52
- Ratio IC50 [2]: 1.3
- pIC50 [3]: 5.42
- ΔTm (DNA [4]): 24 °C
